Reference: ChEMBL document CHEMBL1933058, “5-(2-amino-pyrimidin-4-yl)-1H-pyrrole and 2-(2-amino-pyrimidin-4-yl)-1,5,6,7-tetrahydro-pyrrolo[3,2-c]pyridin-4-one derivatives as new classes of selective and orally available Polo-like kinase 1 inhibitors” (Bioorg Med Chem Lett, 2012)
Activity calls are given as the source filed them. The rule behind the calls is not given here.

Tests used:
[1] = molecular target: Serine/threonine-protein kinase PLK2 (Homo sapiens, UniProt Q9NYY3); assay: Inhibition of PLK2
[2] = molecular target: Serine/threonine-protein kinase PLK3 (Homo sapiens, UniProt Q9H4B4); assay: Inhibition of PLK3
[3] = molecular target: Cyclin-dependent kinase 2/cyclin A (Homo sapiens, UniProt P24941); assay: Inhibition of CDK2/cyclin A; assay type: protein-complex assay
A2780 [4] = assay: Antiproliferative activity against human A2780 cells; assay type: functional, cell-based
[5] = Inhibition of CK2
[6] = molecular target: Receptor-type tyrosine-protein kinase FLT3 (Homo sapiens, UniProt P36888); assay: Inhibition of FLT3
Sequence of Receptor-type tyrosine-protein kinase FLT3 (P36888 whole entry): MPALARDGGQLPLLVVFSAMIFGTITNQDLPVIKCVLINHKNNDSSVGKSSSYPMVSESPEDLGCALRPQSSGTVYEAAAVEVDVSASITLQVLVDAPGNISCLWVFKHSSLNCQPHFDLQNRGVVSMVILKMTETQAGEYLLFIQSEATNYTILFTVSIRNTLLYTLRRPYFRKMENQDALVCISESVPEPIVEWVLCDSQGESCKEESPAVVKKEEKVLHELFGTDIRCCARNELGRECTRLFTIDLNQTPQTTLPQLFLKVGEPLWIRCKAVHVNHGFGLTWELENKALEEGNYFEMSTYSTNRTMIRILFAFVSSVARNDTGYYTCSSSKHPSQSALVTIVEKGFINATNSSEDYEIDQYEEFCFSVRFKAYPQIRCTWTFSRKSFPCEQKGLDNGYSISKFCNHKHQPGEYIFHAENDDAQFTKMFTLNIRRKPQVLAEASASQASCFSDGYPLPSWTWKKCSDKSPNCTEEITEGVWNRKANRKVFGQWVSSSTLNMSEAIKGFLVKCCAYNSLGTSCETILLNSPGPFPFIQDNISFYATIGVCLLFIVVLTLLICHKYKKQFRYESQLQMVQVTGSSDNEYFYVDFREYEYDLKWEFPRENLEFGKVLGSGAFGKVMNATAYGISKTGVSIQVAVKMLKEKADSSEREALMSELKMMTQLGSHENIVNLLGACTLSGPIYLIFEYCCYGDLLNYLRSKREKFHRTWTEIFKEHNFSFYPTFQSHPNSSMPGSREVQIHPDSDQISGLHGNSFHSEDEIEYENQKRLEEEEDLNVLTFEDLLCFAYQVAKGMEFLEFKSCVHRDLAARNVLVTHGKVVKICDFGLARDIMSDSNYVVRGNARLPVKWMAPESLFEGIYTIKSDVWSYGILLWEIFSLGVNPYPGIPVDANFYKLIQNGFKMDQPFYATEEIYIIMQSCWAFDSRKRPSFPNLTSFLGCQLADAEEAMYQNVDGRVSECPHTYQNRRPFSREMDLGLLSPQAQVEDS

[7] = molecular target: RAC-alpha serine/threonine-protein kinase (Homo sapiens, UniProt P31749); assay: Inhibition of AKT1
Sequence of RAC-alpha serine/threonine-protein kinase (P31749 whole entry): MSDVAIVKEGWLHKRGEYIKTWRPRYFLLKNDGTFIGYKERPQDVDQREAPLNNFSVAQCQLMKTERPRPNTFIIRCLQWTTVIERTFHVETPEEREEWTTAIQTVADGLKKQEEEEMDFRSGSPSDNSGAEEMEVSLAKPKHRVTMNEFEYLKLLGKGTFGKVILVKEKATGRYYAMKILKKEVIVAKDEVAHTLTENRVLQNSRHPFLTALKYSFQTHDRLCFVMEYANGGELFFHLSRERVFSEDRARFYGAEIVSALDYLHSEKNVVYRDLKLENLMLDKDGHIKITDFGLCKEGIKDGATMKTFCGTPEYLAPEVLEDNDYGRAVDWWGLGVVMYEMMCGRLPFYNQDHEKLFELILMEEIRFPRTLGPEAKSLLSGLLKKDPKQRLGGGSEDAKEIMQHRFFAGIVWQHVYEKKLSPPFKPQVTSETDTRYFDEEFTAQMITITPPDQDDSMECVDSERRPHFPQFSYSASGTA

Aurora kinase B = Aurora kinase B (Homo sapiens, UniProt Q96GD4); assay: Inhibition of Aurora-B
[8] = molecular target: Protein-tyrosine kinase 6 (Homo sapiens, UniProt Q13882); assay: Inhibition of BRK
[9] = molecular target: Cell division cycle 7-related protein kinase (Homo sapiens, UniProt O00311); assay: Inhibition of CDC7
[10] = molecular target: Cyclin-dependent kinase 2/cyclin E1 (Homo sapiens, UniProt P24941); assay: Inhibition of CDK2/cyclin E; assay type: protein-complex assay
[11] = molecular target: Cyclin-dependent kinase 5 activator 1 (Homo sapiens, UniProt Q15078); assay: Inhibition of CDK5/P25
[12] = molecular target: Serine/threonine-protein kinase Chk1 (Homo sapiens, UniProt O14757); assay: Inhibition of CHK1
[13] = molecular target: Epidermal growth factor receptor (Homo sapiens, UniProt P04626+P00533+Q15303+P21860); assay: Inhibition of EGFR1; assay type: protein assay
[14] = molecular target: Mitogen-activated protein kinase 1 (Homo sapiens, UniProt P28482); assay: Inhibition of ERK2
[15] = molecular target: Fibroblast growth factor receptor 1 (Homo sapiens, UniProt P11362); assay: Inhibition of FGFR1
[16] = molecular target: Glycogen synthase kinase-3 beta (Homo sapiens, UniProt P49841); assay: Inhibition of GSK3-beta
[17] = molecular target: Insulin-like growth factor 1 receptor (Homo sapiens, UniProt P08069); assay: Inhibition of IGFR1
[18] = molecular target: Inhibitor of nuclear factor kappa-B kinase subunit beta (Homo sapiens, UniProt O14920); assay: Inhibition of IKK2
Sequence of Inhibitor of nuclear factor kappa-B kinase subunit beta (O14920 whole entry): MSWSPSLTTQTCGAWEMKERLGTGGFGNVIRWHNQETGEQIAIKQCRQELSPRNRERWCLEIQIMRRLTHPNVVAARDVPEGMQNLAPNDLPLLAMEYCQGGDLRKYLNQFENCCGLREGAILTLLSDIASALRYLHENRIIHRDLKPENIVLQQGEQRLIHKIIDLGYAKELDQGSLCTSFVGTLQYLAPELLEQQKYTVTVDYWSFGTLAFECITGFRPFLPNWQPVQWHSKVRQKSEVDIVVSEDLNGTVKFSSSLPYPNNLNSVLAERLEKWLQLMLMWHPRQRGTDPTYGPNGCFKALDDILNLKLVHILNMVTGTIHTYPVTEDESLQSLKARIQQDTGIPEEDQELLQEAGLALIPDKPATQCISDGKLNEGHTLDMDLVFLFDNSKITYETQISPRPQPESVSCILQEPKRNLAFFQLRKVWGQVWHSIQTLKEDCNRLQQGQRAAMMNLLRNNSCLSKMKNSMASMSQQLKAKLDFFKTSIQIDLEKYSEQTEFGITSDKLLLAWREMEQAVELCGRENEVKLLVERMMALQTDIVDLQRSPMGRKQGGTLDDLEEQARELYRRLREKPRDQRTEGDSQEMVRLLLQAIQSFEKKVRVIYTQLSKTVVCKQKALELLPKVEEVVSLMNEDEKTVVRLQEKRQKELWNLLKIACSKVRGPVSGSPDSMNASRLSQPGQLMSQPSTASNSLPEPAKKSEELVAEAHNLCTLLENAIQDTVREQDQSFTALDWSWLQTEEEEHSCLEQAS

Insulin receptor = Insulin receptor (Homo sapiens, UniProt P06213); assay: Inhibition of IR
[19] = molecular target: Mast/stem cell growth factor receptor Kit (Homo sapiens, UniProt P10721); assay: Inhibition of KIT
[20] = molecular target: Tyrosine-protein kinase Lck (Homo sapiens, UniProt P06239); assay: Inhibition of LCK
[21] = molecular target: Serine/threonine-protein kinase 26 (Homo sapiens, UniProt Q9P289); assay: Inhibition of MST4
[22] = molecular target: Serine/threonine-protein kinase Nek6 (Homo sapiens, UniProt Q9HC98); assay: Inhibition of NEK6
[23] = Inhibition of NIM
[24] = molecular target: Mitogen-activated protein kinase 14 (Homo sapiens, UniProt Q16539); assay: Inhibition of P38alpha
Sequence of Mitogen-activated protein kinase 14 (Q16539 whole entry): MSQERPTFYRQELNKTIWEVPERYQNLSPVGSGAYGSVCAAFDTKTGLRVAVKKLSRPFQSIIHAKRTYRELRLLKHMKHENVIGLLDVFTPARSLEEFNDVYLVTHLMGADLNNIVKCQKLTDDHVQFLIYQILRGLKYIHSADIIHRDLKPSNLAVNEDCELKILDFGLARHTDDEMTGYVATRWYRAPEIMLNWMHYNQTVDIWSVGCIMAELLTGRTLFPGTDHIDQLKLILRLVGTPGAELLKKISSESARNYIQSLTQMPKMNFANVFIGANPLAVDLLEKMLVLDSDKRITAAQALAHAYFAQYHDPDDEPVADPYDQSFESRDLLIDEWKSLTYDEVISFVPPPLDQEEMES

[25] = Inhibition of PDGFR
[26] = molecular target: Proto-oncogene tyrosine-protein kinase receptor Ret (Homo sapiens, UniProt P07949); assay: Inhibition of RET
Sequence of Proto-oncogene tyrosine-protein kinase receptor Ret (P07949 whole entry): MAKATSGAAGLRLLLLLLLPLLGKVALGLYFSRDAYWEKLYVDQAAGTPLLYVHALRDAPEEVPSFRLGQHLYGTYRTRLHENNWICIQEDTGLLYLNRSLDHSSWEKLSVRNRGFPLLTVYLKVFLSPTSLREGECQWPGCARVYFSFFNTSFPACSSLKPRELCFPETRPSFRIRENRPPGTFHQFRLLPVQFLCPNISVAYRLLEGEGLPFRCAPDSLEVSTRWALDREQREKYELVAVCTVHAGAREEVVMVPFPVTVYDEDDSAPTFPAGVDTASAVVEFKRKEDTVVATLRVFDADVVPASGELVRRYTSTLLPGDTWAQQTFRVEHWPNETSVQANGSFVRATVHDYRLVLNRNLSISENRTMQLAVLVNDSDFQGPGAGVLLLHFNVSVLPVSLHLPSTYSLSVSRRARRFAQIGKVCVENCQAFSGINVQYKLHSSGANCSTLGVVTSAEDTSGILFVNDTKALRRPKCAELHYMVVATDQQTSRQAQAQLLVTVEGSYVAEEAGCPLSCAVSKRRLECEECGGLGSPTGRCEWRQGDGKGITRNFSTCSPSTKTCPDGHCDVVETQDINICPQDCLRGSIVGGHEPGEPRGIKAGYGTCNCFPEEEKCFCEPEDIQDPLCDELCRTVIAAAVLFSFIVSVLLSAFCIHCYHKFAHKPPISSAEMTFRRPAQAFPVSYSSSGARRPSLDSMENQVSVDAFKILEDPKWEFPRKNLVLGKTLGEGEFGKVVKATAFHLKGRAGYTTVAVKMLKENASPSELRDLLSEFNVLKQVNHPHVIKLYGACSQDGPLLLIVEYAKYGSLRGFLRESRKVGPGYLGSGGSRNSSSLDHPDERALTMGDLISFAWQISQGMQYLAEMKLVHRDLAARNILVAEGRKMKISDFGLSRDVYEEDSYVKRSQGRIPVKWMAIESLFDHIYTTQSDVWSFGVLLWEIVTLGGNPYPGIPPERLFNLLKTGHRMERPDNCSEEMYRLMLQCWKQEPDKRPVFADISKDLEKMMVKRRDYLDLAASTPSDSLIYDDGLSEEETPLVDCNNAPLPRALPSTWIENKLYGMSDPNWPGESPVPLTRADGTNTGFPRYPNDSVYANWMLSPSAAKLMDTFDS

[27] = molecular target: High affinity nerve growth factor receptor (Homo sapiens, UniProt P04629); assay: Inhibition of TRKA
[28] = molecular target: Vascular endothelial growth factor receptor 2 (Homo sapiens, UniProt P35968); assay: Inhibition of VEGFR2
Sequence of Vascular endothelial growth factor receptor 2 (P35968 whole entry): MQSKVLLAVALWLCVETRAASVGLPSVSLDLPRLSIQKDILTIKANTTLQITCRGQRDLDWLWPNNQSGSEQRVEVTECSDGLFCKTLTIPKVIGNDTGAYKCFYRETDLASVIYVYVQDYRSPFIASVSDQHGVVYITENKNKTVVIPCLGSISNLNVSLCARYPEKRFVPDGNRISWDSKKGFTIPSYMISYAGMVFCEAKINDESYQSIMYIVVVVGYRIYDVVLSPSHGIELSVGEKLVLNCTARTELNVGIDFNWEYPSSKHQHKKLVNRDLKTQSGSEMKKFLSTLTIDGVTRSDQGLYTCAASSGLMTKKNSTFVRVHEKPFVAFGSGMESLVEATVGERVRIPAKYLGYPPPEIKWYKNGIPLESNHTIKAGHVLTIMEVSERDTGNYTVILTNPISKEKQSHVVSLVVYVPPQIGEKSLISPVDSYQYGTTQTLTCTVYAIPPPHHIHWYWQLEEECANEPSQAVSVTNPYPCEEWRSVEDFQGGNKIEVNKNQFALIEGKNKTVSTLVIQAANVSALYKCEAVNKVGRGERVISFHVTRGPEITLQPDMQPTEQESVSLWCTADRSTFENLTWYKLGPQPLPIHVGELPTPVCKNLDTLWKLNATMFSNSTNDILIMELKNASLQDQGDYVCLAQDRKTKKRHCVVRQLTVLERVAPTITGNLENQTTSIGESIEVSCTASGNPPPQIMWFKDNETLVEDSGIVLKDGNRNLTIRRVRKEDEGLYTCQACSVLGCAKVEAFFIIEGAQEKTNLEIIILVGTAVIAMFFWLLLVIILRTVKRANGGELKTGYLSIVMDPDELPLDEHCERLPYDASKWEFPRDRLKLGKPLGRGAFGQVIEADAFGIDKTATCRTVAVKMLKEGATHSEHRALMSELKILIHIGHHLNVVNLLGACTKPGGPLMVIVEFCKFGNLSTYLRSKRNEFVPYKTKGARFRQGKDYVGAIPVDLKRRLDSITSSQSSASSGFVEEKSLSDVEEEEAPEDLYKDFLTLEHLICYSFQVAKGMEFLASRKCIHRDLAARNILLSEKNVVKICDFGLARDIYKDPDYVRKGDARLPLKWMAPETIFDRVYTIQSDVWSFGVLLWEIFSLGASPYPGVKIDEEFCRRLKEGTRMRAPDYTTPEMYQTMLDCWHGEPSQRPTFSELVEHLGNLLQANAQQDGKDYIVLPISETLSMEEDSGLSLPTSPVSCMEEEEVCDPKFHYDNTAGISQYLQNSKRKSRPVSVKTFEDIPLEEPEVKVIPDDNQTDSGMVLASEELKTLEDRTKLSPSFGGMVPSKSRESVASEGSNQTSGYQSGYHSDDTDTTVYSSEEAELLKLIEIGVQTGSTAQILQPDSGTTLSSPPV

[29] = molecular target: Vascular endothelial growth factor receptor 3 (Homo sapiens, UniProt P35916); assay: Inhibition of VEGFR3
A-375 = assay: Antiproliferative activity against human A375 cells; assay type: functional, cell-based
HCT-116 = assay: Antiproliferative activity against human HCT116 cells; assay type: functional, cell-based
LNCaP = assay: Antiproliferative activity against human LNCAP cells; assay type: functional, cell-based
K562 = assay: Antiproliferative activity against human K562 cells; assay type: functional, cell-based
MOLM-13 = assay: Antiproliferative activity against human MOLM13 cells; assay type: functional, cell-based
MOLT-4 = assay: Antiproliferative activity against human MOLT4 cells; assay type: functional, cell-based
[30] = Antiproliferative activity against human SUP-M2 cells; assay type: functional, cell-based
A2780 [31] = assay: Cell cycle arrest in human A2780 cells assessed as accumulation at G2/M phase at 0.05 to 5 uM after 24 hrs by FACS analysis; assay type: functional, cell-based
Summary of the method: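 A2780 cells were exposed for 24 h to 0.05, 0.5 or 5 µM. Cell-cycle distribution was read by flow cytometry (FACS), scoring G2-M accumulation. Nocodazole-treated cells served as positive control.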

A2780 [32] = assay: Cell cycle arrest in human A2780 cells assessed as increase of phospho Ser10 histone H3 level after 24 hrs by Western blotting analysis; assay type: functional, cell-based
Summary of the method: (§1)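 A2780 cells were treated for 24 h at 0.05, 0.5 and 5 µM, with nocodazole as positive control. Lysates were immunoblotted for pSer10 histone H3, pThr199 nucleophosmin, cyclin B1, cyclin A, PARP cleavage and caspase 3 activation.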

A2780 [33] = assay: Induction of apoptosis in human A2780 cells assessed as PARP cleavage at 5 uM after 24 hrs by Western blotting analysis; assay type: functional, cell-based; summary of the method: as §1
A2780 [34] = assay: Induction of apoptosis in human A2780 cells assessed as caspase3 activation at 5 uM after 24 hrs by Western blotting analysis; assay type: functional, cell-based; summary of the method: as §1
A2780 [35] = assay: Cell cycle arrest in human A2780 cells assessed as increase of phospho Ser10 histone H3 level at 0.05 to 5 uM after 1 hr by Western blotting analysis; assay type: functional, cell-based
Summary of the method: (§2)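 A2780 cells got 1 h exposure at 0.05, 0.5 and 5 µM, with nocodazole-treated cells as comparator. Western blot was used to probe the PLK1 substrate marker pSer46 TCTP and the mitotic marker pSer10 histone H3.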

A2780 [36] = assay: Cell cycle arrest in human A2780 cells assessed as reduction of phospho Ser46 TCTP level at 0.05 to 5 uM after 1 hr by Western blotting analysis; assay type: functional, cell-based; summary of the method: as §2
Caco-2 = assay: Apparent permeability across human Caco2 cells; assay type: ADME, cell-based
[37] = Apparent permeability of the compound by PAMPA; assay type: ADME
[38] = AUC (0 to infinity) in Nu/Nu Balb Harlan mouse at 10 mg/kg, iv; assay type: ADME, organism-based; design: time infinity, dose 10 mg/kg, route intravenous; details: plasma
Summary of the method: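 Male Balb Nu/Nu mice (Harlan) received a single 10 mg/kg intravenous dose, n = 3 animals per study. Vehicle was either trifluoroacetate salt in dextrose or free base in 50% PEG 400/glucosate, depending on compound. Parameters were reported as mean ± standard deviation.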

[39] = Cmax in Nu/Nu Balb Harlan mouse at 10 mg/kg, po; assay type: ADME, organism-based; design: dose 10 mg/kg, route oral; details: in vivo
[40] = AUC (0 to infinity) in Nu/Nu Balb Harlan mouse at 10 mg/kg, po; assay type: ADME, organism-based; design: time infinity, dose 10 mg/kg, route oral; details: plasma
[41] = Terminal half life in Nu/Nu Balb Harlan mouse at 10 mg/kg, po; assay type: ADME, organism-based; design: dose 10 mg/kg, route oral; details: in vivo, read-out: beta t1/2 (converted)
[42] = Oral bioavailability in Nu/Nu Balb Harlan mouse at 10 mg/kg; assay type: ADME, organism-based; details: in vivo
[43] = Tmax in Nu/Nu Balb Harlan mouse at 10 mg/kg, po; assay type: ADME, organism-based; design: dose 10 mg/kg, route oral; details: in vivo

Which IC50 [1] does the source give for CN1CCN(c2ccc(OC(F)(F)F)c(Nc3nccc(-c4cc5c(n4C)CCNC5=O)n3)c2)CC1 here?
The IC50 was > 10 µM.

And the IC50 [2]?
The IC50 was > 10 µM.

And the IC50 [3]?
Its IC50 is > 10 µM.

And the IC50 (A2780 [4])?
Its IC50 is 0.037 µM.

What about the IC50 [5] of the same compound?
Its IC50 is 0.42 µM.

What about the IC50 [6] of the same compound?
The IC50 was 0.659 µM.

What about the IC50 [7] of the same compound?
The IC50 was > 10 µM.

And the IC50 (Aurora kinase B)?
Its IC50 is > 10 µM.

What about the IC50 [8] of the same compound?
Its IC50 is > 10 µM.

And the IC50 [9]?
Its IC50 is > 10 µM.

And the IC50 [10]?
The IC50 was > 10 µM.

What about the IC50 [11] of the same compound?
Its IC50 is > 10 µM.

And the IC50 [12]?
Its IC50 is > 10 µM.

And the IC50 [13]?
The IC50 was > 10 µM.

What about the IC50 [14] of the same compound?
The IC50 was > 10 µM.

What about the IC50 [15] of the same compound?
Its IC50 is > 10 µM.

And the IC50 [16]?
The IC50 was > 10 µM.

And the IC50 [17]?
The IC50 was > 10 µM.

And the IC50 [18]?
Its IC50 is > 10 µM.

What about the IC50 (Insulin receptor) of the same compound?
Its IC50 is > 10 µM.

What about the IC50 [19] of the same compound?
Its IC50 is > 10 µM.

And the IC50 [20]?
The IC50 was > 10 µM.

And the IC50 [21]?
Its IC50 is > 10 µM.

What about the IC50 [22] of the same compound?
The IC50 was > 10 µM.

And the IC50 [23]?
Its IC50 is > 10 µM.

What about the IC50 [24] of the same compound?
Its IC50 is > 10 µM.

What about the IC50 [25] of the same compound?
The IC50 was > 10 µM.

And the IC50 [26]?
Its IC50 is > 10 µM.

And the IC50 [27]?
Its IC50 is > 10 µM.

And the IC50 [28]?
Its IC50 is > 10 µM.

And the IC50 [29]?
The IC50 was > 10 µM.

And the IC50 (A-375)?
Its IC50 is 0.027 µM.

And the IC50 (HCT-116)?
Its IC50 is 0.032 µM.

What about the IC50 (LNCaP) of the same compound?
Its IC50 is 0.026 µM.

And the IC50 (K562)?
The IC50 was 0.06 µM.

And the IC50 (MOLM-13)?
Its IC50 is 0.021 µM.

What about the IC50 (MOLT-4) of the same compound?
The IC50 was 0.017 µM.

And the IC50 [30]?
Its IC50 is 0.053 µM.

And the Activity (A2780 [31])?
The Activity was “Active”.

And the Activity (A2780 [32])?
The Activity was “Dose-dependent effect”.

And the Activity (A2780 [33])?
Its Activity is “Active”.

What about the Activity (A2780 [34]) of the same compound?
Its Activity is “Active”.

And the Activity (A2780 [35])?
Its Activity is “Active”.

What about the Activity (A2780 [36]) of the same compound?
Its Activity is “Active”.

And the Papp (Caco-2)?
The Papp was “permeable”.

What about the Papp [37] of the same compound?
Its Papp is 5.79 ×10⁻⁶ cm/s.

What about the AUC(0-inf) [38] of the same compound?
Its AUC(0-inf) is 5.78 µM·h.

And the Cmax [39]?
The Cmax was 760 nM.

What about the AUC(0-inf) [40] of the same compound?
Its AUC(0-inf) is 2.38 µM·h.

What about the half-life [41] of the same compound?
The half-life was 1.4 h.

And the bioavailability [42]?
Its bioavailability is 52%.

What about the Tmax [43] of the same compound?
The Tmax was 1.5 h.
